Experimental data as given in PMC10866054 (Journal of Enzyme Inhibition and Medicinal Chemistry, 2024).

Tests used:
MDA-MB-231 = experiment: MTT cytotoxicity, MDA-MB-231; assay type: cell-based; settings: Homo sapiens, MDA-MB-231, read-out: Cytotoxic activity IC50, MDA-MB-231
PC-3 = experiment: MTT cytotoxicity, PC-3; assay type: cell-based, human; settings: for fold superior to IC50 of the erlotinib, PC-3: PC-3 cell line, vs erlotinib; for IC50: read-out: Cytotoxic activity IC50, PC-3, MTT, mean ± SD of three experiments
HEPG-2 = experiment: MTT cytotoxicity, HEPG-2; assay type: cell-based, human; settings: for IC50: Homo sapiens, HepG2, read-out: Cytotoxic activity IC50, HEPG-2
HCT-116 = experiment: MTT cytotoxicity, HCT-116; assay type: cell-based; settings: Homo sapiens, HCT-116, read-out: Cytotoxic activity IC50, HCT-116
[1] = MTT cytotoxicity, normal prostate epithelial cells; assay type: cell-based; settings: human, HPrEC normal primary prostate epithelial cells
m-TOR = experiment: RT-qPCR gene expression of m-TOR in PC-3 cells; assay type: cell-based, human; settings: PC-3 cells treated at IC50 3.56 µM, compared to untreated cells
In short: (§1)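 Control and treated cells (1×10^5) were trypsinised, spun at 5000 rpm and washed in PBS. Total RNA was isolated and cDNA synthesised. Gene-specific mRNA was measured by qPCR with IDT-designed primers, with a GAPDH primer pair included. Expression was given relative to untreated control cells.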

BAX = experiment: RT-qPCR gene expression of BAX in PC-3 cells; assay type: cell-based, human; settings: PC-3 cells treated at IC50, vs untreated PC-3
In short: as §1

caspase 3 = experiment: RT-qPCR gene expression of caspase 3 in PC-3 cells; assay type: cell-based, human; settings: PC-3 cells treated at IC50, vs untreated PC-3
In short: as §1

EGFR = EGFR (Homo sapiens, UniProt P00533); experiment: EGFR Kinase Assay Kit; assay type: biochemical
PC-3 cells [2] = experiment: Cell cycle analysis; assay type: cell-based, human; settings: compound at IC50, 24 h
PI3Kα = PI3Kα (Homo sapiens, UniProt P42336); experiment: PI3K isoform ELISA kit, PI3Kα; assay type: biochemical; settings: mean ± SD of three experiments
PI3Kβ (p110β/p85α) = PI3Kβ (p110β/p85α) (Homo sapiens, UniProt P42338); experiment: PI3Kβ Assay Kit; assay type: biochemical
AKT = experiment: RT-qPCR gene expression of AKT in PC-3 cells; assay type: cell-based, human; settings: PC-3 cells treated at IC50 3.56 µM, compared to untreated cells
In short: as §1

PI3Kγ = PI3Kγ (Homo sapiens, UniProt P48736); experiment: PI3K isoform ELISA kit, PI3Kγ; assay type: biochemical
caspase 8 = experiment: RT-qPCR gene expression of caspase 8 in PC-3 cells; assay type: cell-based, human; settings: PC-3 cells treated at IC50, vs untreated PC-3
In short: as §1

P53 = experiment: RT-qPCR gene expression of P53 in PC-3 cells; assay type: cell-based, human; settings: PC-3 cells treated at IC50, vs untreated PC-3
In short: as §1

PC-3 cells [3] = experiment: Annexin V/propidium iodide staining for apoptosis; assay type: cell-based, human
PI3Kδ = PI3Kδ (Homo sapiens, UniProt O00329); experiment: PI3K isoform ELISA kit, PI3Kδ; assay type: biochemical
BCl-2 = experiment: RT-qPCR gene expression of BCl-2 in PC-3 cells; assay type: cell-based, human; settings: PC-3 cells treated at IC50, vs untreated PC-3
In short: as §1

Chain of PI3Kβ (p110β/p85α) (P42338 whole entry): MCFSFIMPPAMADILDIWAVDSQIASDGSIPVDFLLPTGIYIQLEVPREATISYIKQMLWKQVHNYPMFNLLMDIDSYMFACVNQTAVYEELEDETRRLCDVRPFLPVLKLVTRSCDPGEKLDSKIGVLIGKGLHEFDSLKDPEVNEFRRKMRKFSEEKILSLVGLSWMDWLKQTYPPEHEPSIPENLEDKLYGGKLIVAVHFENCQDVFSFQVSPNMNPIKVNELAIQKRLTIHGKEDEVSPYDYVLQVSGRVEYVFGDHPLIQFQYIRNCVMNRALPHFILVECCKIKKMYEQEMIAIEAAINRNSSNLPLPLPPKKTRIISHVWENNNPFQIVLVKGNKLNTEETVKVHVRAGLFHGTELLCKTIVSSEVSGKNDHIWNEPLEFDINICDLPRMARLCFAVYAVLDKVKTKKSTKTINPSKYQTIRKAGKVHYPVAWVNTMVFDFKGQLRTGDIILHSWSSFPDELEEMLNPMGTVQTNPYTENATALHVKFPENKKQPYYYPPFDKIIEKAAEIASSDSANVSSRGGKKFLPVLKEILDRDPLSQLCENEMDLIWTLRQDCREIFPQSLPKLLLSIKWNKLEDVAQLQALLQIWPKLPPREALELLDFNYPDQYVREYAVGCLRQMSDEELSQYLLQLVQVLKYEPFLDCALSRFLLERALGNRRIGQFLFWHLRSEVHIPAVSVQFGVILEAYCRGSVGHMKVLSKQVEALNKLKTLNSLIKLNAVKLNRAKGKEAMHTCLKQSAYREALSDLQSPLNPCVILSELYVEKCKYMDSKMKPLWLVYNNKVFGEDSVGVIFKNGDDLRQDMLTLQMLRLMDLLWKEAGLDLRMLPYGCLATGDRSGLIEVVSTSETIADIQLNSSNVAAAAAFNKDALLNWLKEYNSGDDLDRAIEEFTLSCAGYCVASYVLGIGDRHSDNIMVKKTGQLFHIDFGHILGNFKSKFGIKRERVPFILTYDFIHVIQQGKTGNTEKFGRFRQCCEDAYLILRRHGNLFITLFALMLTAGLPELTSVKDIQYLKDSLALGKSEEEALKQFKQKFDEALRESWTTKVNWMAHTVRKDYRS
Chain of PI3Kβ (p110β/p85α) (P27986 whole entry partner): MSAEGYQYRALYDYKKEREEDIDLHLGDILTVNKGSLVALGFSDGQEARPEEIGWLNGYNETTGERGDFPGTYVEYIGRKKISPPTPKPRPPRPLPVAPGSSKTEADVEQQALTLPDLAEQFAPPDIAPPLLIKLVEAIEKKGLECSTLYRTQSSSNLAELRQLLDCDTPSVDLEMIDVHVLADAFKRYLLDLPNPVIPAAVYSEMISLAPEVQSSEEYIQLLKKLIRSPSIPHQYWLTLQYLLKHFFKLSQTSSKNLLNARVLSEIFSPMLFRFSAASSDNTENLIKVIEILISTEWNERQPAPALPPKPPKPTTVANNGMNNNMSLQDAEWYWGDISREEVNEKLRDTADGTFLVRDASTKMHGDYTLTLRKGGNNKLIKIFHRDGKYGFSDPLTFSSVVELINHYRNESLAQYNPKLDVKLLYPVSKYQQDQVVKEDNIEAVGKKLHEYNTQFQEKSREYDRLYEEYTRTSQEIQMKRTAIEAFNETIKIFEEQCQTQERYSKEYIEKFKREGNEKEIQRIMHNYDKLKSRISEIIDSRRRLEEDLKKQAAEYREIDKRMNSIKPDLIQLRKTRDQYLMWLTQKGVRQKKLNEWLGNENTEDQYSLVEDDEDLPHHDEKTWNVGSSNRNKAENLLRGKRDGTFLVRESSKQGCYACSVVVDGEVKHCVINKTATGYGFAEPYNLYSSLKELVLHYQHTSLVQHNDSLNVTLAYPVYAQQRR
Chain of PI3Kδ (O00329 whole entry, canonical isoform): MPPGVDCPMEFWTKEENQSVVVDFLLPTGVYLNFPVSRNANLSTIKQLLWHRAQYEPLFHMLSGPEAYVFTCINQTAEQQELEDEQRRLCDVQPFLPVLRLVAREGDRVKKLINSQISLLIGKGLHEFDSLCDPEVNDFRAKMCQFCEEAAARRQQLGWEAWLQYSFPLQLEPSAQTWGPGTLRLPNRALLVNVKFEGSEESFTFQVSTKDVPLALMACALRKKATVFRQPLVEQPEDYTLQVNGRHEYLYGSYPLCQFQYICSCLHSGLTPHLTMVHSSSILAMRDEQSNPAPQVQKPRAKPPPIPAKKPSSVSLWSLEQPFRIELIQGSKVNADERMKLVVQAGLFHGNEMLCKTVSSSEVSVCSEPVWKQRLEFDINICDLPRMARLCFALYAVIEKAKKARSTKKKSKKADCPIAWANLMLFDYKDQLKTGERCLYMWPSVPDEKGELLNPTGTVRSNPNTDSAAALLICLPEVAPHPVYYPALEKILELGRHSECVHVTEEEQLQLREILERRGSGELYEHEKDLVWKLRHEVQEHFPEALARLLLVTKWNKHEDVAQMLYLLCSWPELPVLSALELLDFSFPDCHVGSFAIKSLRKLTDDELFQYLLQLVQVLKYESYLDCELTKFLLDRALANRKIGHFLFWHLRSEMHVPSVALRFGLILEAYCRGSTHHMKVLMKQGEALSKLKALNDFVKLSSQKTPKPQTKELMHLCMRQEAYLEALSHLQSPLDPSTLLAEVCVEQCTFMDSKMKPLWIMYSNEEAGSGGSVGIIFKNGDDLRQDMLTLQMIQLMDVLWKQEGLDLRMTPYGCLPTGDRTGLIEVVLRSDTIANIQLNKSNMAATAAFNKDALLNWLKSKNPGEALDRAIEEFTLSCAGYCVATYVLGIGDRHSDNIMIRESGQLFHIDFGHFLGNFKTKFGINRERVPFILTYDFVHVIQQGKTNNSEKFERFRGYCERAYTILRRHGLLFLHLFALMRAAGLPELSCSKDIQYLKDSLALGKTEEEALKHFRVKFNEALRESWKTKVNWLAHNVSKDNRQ
Chain of PI3Kδ (P27986 whole entry partner, canonical isoform): as the sequence (P27986 whole entry partner) above
Chain of PI3Kα (P42336 whole entry, canonical isoform): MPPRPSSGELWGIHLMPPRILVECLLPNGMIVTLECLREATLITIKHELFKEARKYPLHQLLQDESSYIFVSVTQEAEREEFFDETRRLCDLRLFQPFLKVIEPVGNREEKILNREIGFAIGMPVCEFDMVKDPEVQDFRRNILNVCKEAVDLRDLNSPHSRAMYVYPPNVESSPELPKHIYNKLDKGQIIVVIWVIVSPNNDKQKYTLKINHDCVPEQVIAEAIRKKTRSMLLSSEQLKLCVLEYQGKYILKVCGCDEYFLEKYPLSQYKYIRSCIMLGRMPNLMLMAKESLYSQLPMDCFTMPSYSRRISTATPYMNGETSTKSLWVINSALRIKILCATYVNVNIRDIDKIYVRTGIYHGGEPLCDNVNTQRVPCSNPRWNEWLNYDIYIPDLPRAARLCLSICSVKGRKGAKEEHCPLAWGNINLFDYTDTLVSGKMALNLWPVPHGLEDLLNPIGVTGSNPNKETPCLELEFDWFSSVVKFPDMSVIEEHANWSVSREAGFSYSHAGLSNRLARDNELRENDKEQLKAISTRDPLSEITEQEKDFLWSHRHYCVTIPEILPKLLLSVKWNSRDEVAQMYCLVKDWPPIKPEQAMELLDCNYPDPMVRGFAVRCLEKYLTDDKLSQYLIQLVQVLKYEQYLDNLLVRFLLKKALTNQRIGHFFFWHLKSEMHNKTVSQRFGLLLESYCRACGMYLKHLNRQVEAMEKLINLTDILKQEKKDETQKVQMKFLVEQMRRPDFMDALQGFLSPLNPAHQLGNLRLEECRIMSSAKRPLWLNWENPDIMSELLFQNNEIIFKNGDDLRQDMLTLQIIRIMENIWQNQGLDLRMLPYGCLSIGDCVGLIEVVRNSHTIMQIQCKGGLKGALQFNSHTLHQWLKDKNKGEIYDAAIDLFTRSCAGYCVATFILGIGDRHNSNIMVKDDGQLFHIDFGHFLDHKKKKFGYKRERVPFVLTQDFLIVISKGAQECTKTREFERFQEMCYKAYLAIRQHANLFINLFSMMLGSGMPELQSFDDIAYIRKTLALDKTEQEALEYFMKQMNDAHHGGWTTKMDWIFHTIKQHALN
Chain of PI3Kα (P27986 whole entry partner, canonical isoform): as the sequence (P27986 whole entry partner) above
Chain of PI3Kγ (P48736 whole entry, canonical isoform): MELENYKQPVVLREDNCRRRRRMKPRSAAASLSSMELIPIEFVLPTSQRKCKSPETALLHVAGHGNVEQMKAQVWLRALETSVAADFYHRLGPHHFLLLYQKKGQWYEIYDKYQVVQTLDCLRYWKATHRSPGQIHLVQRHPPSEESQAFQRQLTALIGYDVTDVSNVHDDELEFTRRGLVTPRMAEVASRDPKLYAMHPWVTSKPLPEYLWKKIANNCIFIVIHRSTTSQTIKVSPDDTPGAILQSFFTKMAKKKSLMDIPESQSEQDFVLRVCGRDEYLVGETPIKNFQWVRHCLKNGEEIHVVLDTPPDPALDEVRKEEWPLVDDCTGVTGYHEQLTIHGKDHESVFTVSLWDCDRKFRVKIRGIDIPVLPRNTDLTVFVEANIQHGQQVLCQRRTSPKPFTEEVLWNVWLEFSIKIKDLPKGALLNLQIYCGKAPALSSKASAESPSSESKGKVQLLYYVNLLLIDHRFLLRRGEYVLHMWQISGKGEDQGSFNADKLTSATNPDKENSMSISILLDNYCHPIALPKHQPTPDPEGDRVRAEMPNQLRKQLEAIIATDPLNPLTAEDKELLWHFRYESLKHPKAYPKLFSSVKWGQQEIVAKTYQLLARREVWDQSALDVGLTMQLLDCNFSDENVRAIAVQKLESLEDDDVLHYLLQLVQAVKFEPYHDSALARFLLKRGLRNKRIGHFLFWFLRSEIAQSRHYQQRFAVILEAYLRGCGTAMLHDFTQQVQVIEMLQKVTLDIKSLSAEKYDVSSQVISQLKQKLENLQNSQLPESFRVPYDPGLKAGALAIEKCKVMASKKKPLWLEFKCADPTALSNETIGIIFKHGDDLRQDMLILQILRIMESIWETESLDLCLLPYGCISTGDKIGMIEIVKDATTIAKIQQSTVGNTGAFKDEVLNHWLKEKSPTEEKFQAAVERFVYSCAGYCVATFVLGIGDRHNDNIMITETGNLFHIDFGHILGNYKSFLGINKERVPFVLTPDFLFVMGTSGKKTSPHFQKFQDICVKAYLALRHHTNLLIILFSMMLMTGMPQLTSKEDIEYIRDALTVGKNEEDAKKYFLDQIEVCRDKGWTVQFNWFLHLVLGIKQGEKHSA

Which IC50 (MDA-MB-231) does the source give for `CCc1c(C)c2ccc(OCC=Cc3ccccc3)c(C)c2oc1=O` [Compound 9e, 7-(Cinnamyloxy)-3-ethyl-4,8-dimethyl-2H-chromen-2-one] here?
Its IC50 is > 50 µM.

Which IC50 (MDA-MB-231) does the source give for `Cc1c(Cc2ccccc2)c(=O)oc2c(C)c(OCC(=O)NN=Cc3ccccc3)ccc12` [Compound 4c, 2-((3-Benzyl-4,8-dimethyl-2-oxo-2H-chromen-7-yl)oxy)-N'-benzylideneacetohydrazide] here?
The IC50 was 8.5 ± 0.85 µM.

With `CCc1c(C)c2ccc(OCC(=O)NNC(=S)Nc3ccccc3)c(C)c2oc1=O` [Compound 6c, 2-(2-((3-Ethyl-4,8-dimethyl-2-oxo-2H-chromen-7-yl)oxy)acetyl)-N-phenylhydrazine-1-carbothioamide] as the molecule, how does the IC50 (MDA-MB-231) read?
Its IC50 is > 50 µM.

With `CCc1c(C)c2ccc(OCc3nnc(S)n3N)c(C)c2oc1=O` [Compound 7, 7-((4-amino-5-mercapto-4H-1,2,4-triazol-3-yl)methoxy)-3-ethyl-4,8-dimethyl-2H-chromen-2-one] as the molecule, how does the IC50 (MDA-MB-231) read?
The IC50 was > 50 µM.

What does the source list for `Cc1c(Cc2ccccc2)c(=O)oc2c(C)c(OCC(=O)NN=Cc3ccco3)ccc12` [Compound 4b, 2-((3-Benzyl-4,8-dimethyl-2-oxo-2H-chromen-7-yl)oxy)-N'-(furan-2-ylmethylene)acetohydrazide]?
IC50 (MDA-MB-231): 11.8 ± 0.98 µM; fold superior to IC50 of the erlotinib, PC-3 (PC-3): 1.36 fold

Which IC50 (MDA-MB-231) does the source give for `Cc1c(Cc2ccccc2)c(=O)oc2c(C)c(OCC(=O)NN=Cc3ccc(Cl)cc3)ccc12` [Compound 4d, 2-((3-Benzyl-4,8-dimethyl-2-oxo-2H-chromen-7-yl)oxy)-N'-(4-chlorobenzylidene)acetohydrazide] here?
The IC50 was > 50 µM.

With `CCNC(=S)NNC(=O)COc1ccc2c(C)c(CC)c(=O)oc2c1C` [Compound 6a, N-Ethyl-2-(2-((3-ethyl-4,8-dimethyl-2-oxo-2H-chromen-7-yl)oxy)acetyl)hydrazine-1-carbothioamide] as the molecule, how does the IC50 (MDA-MB-231) read?
The IC50 was > 50 µM.

For “7-((amino-5-(isopropylthio)-4H-1,2,4-triazol-3-yl)methoxy)-3-ethyl-4,8-dimethyl-2H-chromen-2-one [Compound 8]”, which IC50 (PC-3) is on record?
The IC50 was > 50 µM.

With `C#Cc1cccc(Nc2ncnc3cc(OCCOC)c(OCCOC)cc23)c1` [Erlotinib, erlotinib, reference compound] as the molecule, how does the IC50 (MDA-MB-231) read?
Its IC50 is 11.1 ± 1.11 µM.

What about the IC50 (HEPG-2) of the same molecule?
Its IC50 is 22.1 ± 0.46 µM.

And the IC50 (HCT-116)?
Its IC50 is 17.8 ± 1.15 µM.

And the IC50 [1]?
The IC50 was 63.5 ± 5.56 µM.

With `CC(=NNC(=O)COc1ccc2c(C)c(Cc3ccccc3)c(=O)oc2c1C)c1ccc(Br)cc1` [Compound 5, 2-((3-benzyl-4,8-dimethyl-2-oxo-2H-chromen-7-yl)oxy)-N'-(1-(4-bromophenyl)ethylidene)acetohydrazide] as the molecule, how does the “downregulation of m-TOR gene expression” value (m-TOR) read?
The value was 2.6 fold.

And the “expression of BAX gene” value (BAX)?
Its value is 5.6 fold.

What about the “upregulation of caspase 3 gene” value (caspase 3) of the same molecule?
The value was 5.40 fold.

And the IC50 (MDA-MB-231)?
Its IC50 is 46.3 ± 2.7 µM.

And the IC50 (EGFR)?
Its IC50 is 0.181 µM.

What about the “cytotoxic activity times higher than erlotinib, HEPG-2” value (HEPG-2; HEPG-2 cell line, vs erlotinib) of the same molecule?
Its value is 1.5 times.

And the IC50 (HEPG-2)?
The IC50 was 14.2 ± 1.2 µM.

What about the “fold superior to IC50 of the erlotinib, PC-3” value (PC-3) of the same molecule?
Its value is 3.45 fold.

What about the “percentage of cells in G1 phase” value (PC-3 cells [2]) of the same molecule?
The value was 52.09%.

What about the “percentage of cells in G2/M phase” value (PC-3 cells [2]) of the same molecule?
Its value is 5.8%.

What about the “percentage of cells in S phase” value (PC-3 cells [2]) of the same molecule?
Its value is 42.11%.

And the IC50 (PI3Kα)?
Its IC50 is 2.89 ± 0.33 µM.

What about the IC50 (HCT-116) of the same molecule?
Its IC50 is 19.8 ± 0.55 µM.

And the IC50 [1]?
Its IC50 is 95.5 ± 1.3 µM.

What about the IC50 (PI3Kβ (p110β/p85α)) of the same molecule?
The IC50 was 0.261 µM.

And the “PI3Kβ inhibitory activity relative to LY294002” value (PI3Kβ (p110β/p85α); vs LY294002 as reference PI3Kβ inhibitor)?
The value was “twofold”.

And the “downregulation of AKT gene expression” value (AKT)?
Its value is 2.5 fold.

And the IC50 (PI3Kγ)?
The IC50 was 5.04 ± 0.21 µM.

What about the “upregulation of caspase 8 gene” value (caspase 8) of the same molecule?
Its value is 2.96 fold.

And the “induced expression of P53 gene” value (P53)?
The value was 3.83 fold.

And the “proportion of early apoptotic cells” value (PC-3 cells [3]; compound at IC50, lower right quadrant)?
Its value is 22.62%.

And the “proportion of late apoptotic cells” value (PC-3 cells [3]; compound at IC50, upper right quadrant)?
Its value is 13.33%.

What about the IC50 (PI3Kδ) of the same molecule?
Its IC50 is 5.49 ± 0.29 µM.

What about the “downregulation of BCl-2 gene” value (BCl-2) of the same molecule?
The value was 0.30 fold.

What does the source list for `CCc1c(C)c2ccc(OCC(=O)NN=Cc3ccc([N+](=O)[O-])cc3)cc2oc1=O` [Compound 4a, 2-((3-Ethyl-4-methyl-2-oxo-2H-chromen-7-yl)oxy)-N'-(4-nitrobenzylidene) acetohydrazide]?
IC50 (MDA-MB-231): 23.6 ± 0.36 µM; fold superior to IC50 of the erlotinib, PC-3 (PC-3): 1.2 fold; IC50 (PI3Kβ (p110β/p85α)): 0.792 µM

For `CCCOc1ccc2c(C)c(CC)c(=O)oc2c1C` [Compound 9b, 3-Ethyl-4,8-dimethyl-7-propoxy-2H-chromen-2-one], which IC50 (MDA-MB-231) is on record?
The IC50 was > 50 µM.

With `O=c1cc(N2CCOCC2)oc2c(-c3ccccc3)cccc12` [LY294002, reference compound] as the molecule, how does the IC50 (PI3Kδ) read?
Its IC50 is 7.42 ± 0.36 µM.

With `C=CCOc1ccc2c(C)c(CC)c(=O)oc2c1C` [Compound 9d, 7-(Allyloxy)-3-ethyl-4,8-dimethyl-2H-chromen-2-one] as the molecule, how does the IC50 (MDA-MB-231) read?
The IC50 was > 50 µM.

With `CCOc1ccc2c(C)c(CC)c(=O)oc2c1C` [Compound 9a, 7-Ethoxy-3-ethyl-4,8-dimethyl-2H-chromen-2-one] as the molecule, how does the IC50 (MDA-MB-231) read?
Its IC50 is > 50 µM.

What does the source list for `Cc1c(Cc2ccccc2)c(=O)oc2c(C)c(OCC(=O)NN=Cc3ccc([N+](=O)[O-])cc3)ccc12` [Compound 4e, 2-((3-Benzyl-4,8-dimethyl-2-oxo-2H-chromen-7-yl)oxy)-N'-(4-nitrobenzylidene)acetohydrazide]?
IC50 (MDA-MB-231): 24.3 ± 2.28 µM; IC50 (PC-3): 23.1 ± 1.2 µM; IC50 (PI3Kβ (p110β/p85α)): 0.992 µM

For `C=CCNC(=S)NNC(=O)COc1ccc2c(C)c(CC)c(=O)oc2c1C` [Compound 6b, N-Allyl-2-(2-((3-ethyl-4,8-dimethyl-2-oxo-2H-chromen-7-yl)oxy)acetyl)hydrazine-1-carbothioamide], which IC50 (MDA-MB-231) is on record?
Its IC50 is > 50 µM.
